Reference: ChEMBL document CHEMBL3526048, “In vitro metabolism of rivoglitazone, a novel peroxisome proliferator-activated receptor γ agonist, in rat, monkey, and human liver microsomes and freshly isolated hepatocytes” (Drug Metab Dispos, 2011)

How the values were obtained:
Format in all cases: ADME
[1] = target: Cytochrome P450 3A4 (Homo sapiens, UniProt P08684); assay: Activity of human CYP3A4 expressed in microsomes isolated from baculovirus infected insect cell assessed as enzyme-mediated 3-(4-((6-methoxy-1-methyl-1H-benzo[d]imidazol-2-yl)methoxy)phenyl)-2-(methylthio)propanoic acid formation at 20 uM after 2 hrs by radio-HPLC/LC-MS/MS analysis in presence of NADPH-generating system/SAM and UDPGA/SAM
Chain of Cytochrome P450 3A4 (P08684 whole entry): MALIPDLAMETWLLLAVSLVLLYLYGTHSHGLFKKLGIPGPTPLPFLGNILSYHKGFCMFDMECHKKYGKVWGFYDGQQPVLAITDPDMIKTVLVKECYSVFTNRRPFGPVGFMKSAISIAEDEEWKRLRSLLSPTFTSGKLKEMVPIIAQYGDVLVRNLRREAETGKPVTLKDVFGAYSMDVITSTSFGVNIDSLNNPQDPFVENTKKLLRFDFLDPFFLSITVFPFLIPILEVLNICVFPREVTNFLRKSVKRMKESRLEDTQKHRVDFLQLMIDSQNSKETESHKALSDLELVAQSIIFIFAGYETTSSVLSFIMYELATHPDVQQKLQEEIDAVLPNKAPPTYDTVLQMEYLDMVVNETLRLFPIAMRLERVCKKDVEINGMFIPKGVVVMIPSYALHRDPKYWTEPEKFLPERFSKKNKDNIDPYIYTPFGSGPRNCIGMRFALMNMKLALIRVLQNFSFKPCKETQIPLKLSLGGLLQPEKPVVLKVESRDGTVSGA

[2] = target: T1, UDP-glucuronosyltransferase 1A3 (Homo sapiens, UniProt P35503); assay: (§1) Activity of human UGT1A3 expressed in microsomes isolated from baculovirus infected insect cell assessed as enzyme-mediated 2-mercapto-3-(4-((6-methoxy-1-methyl-1H-benzo[d]imidazol-2-yl)methoxy)phenyl)propanamide formation at 20 uM after 4 hrs by radio-HPLC/LC-MS/MS analysis in presence of NADPH-generating system and NADPH-generating system/SAM in presence of UDPGA and UDPGA/SAM
T1 sequence (P35503 whole entry): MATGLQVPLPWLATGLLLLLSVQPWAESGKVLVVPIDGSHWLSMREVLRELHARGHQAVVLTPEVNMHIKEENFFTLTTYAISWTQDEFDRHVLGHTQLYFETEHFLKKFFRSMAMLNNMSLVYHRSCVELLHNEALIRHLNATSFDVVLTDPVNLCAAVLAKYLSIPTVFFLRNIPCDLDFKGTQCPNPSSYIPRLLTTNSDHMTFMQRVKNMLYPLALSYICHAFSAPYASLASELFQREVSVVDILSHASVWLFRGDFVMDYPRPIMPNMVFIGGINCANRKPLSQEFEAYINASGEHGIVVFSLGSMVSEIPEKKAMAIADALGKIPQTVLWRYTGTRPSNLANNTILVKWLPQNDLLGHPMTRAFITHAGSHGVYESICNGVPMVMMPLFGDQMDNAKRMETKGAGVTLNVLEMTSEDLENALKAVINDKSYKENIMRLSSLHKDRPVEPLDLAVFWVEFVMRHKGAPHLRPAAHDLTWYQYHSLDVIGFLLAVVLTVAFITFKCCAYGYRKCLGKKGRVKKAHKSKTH

[3] = target: T2, Cytochrome P450 2C8 (Homo sapiens, UniProt P10632); assay: Activity of human CYP2C8 expressed in microsomes isolated from baculovirus infected insect cell assessed as enzyme-mediated 3-(4-((6-methoxy-1-methyl-1H-benzo[d]imidazol-2-yl)methoxy)phenyl)-2-(methylsulfonyl)propanamide formation at 20 uM after 2 hrs by radio-HPLC/LC-MS/MS analysis in presence of NADPH-generating system/SAM
T2 sequence (P10632 whole entry): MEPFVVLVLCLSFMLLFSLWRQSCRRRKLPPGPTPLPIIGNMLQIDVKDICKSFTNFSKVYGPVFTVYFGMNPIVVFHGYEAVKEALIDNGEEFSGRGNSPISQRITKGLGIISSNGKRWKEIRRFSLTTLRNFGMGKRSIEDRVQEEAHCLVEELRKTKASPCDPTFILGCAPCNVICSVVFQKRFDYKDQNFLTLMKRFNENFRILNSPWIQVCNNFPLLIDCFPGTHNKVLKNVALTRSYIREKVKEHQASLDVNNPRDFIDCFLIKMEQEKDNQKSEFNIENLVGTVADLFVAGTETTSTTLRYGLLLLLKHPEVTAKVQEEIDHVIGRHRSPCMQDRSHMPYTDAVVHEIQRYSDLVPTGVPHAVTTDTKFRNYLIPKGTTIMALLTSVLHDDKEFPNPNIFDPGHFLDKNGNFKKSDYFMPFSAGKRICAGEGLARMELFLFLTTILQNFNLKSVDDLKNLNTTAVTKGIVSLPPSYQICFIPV

[4] = target: Cytochrome P450 2C19 (Homo sapiens, UniProt P33261); assay: Activity of human CYP2C19 expressed in microsomes isolated from baculovirus infected insect cell assessed as enzyme-mediated 2-hydroxy-3-(4-((6-methoxy-1-methyl-1H-benzo[d]imidazol-2-yl)methoxy)phenyl)propanamide formation at 20 uM after 2 hrs by radio-HPLC/LC-MS/MS analysis in presence of NADPH-generating system and NADPH-generating system/SAM
Chain of Cytochrome P450 2C19 (P33261 whole entry): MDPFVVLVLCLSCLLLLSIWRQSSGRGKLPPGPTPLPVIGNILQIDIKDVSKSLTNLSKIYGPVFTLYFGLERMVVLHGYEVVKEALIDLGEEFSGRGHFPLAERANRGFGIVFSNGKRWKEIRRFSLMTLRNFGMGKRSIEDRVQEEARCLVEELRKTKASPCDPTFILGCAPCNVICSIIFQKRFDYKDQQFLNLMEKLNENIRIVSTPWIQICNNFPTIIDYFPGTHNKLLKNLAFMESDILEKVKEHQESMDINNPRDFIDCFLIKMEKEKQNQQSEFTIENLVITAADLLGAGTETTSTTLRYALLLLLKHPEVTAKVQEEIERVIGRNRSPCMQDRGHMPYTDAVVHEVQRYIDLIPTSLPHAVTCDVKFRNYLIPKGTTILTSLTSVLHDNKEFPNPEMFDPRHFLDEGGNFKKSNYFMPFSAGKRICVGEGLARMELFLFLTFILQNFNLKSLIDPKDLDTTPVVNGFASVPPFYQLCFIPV
In short: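 Baculovirus/insect-cell microsomes expressing single human CYPs, 1 mg/ml protein, with 50 mM potassium phosphate (pH 7.4) or 100 mM Tris-HCl (pH 7.5). NADPH-generating system: 2 mM NADP⁺, 20 mM glucose 6-phosphate, 2 units/ml G6PDH, 10 mM MgCl₂. [¹⁴C]rivoglitazone at 20 μM, 2 h at 37°C with shaking. Control used insect-cell control supersomes. Stopped with acetonitrile; supernatant concentrated under nitrogen; metabolites analysed by radio-HPLC, LC-MS and LC-MS/MS.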

[5] = target: T3, Cytochrome P450 1A2 (Homo sapiens, UniProt P05177); assay: Activity of human CYP1A2 expressed in microsomes isolated from baculovirus infected insect cell assessed as enzyme-mediated (2S,3S,4S,5R,6R)-3,4,5-trihydroxy-6-(5-(4-((6-methoxy-1-methyl-1H-benzo[d]imidazol-2-yl)methoxy)benzyl)-2,4-dioxothiazolidin-3-yl)tetrahydro-2H-pyran-2-carboxylic acid formation at 20 uM after 2 hrs by radio-HPLC/LC-MS/MS analysis in presence of UDPGA and UDPGA/SAM
T3 sequence (P05177 whole entry): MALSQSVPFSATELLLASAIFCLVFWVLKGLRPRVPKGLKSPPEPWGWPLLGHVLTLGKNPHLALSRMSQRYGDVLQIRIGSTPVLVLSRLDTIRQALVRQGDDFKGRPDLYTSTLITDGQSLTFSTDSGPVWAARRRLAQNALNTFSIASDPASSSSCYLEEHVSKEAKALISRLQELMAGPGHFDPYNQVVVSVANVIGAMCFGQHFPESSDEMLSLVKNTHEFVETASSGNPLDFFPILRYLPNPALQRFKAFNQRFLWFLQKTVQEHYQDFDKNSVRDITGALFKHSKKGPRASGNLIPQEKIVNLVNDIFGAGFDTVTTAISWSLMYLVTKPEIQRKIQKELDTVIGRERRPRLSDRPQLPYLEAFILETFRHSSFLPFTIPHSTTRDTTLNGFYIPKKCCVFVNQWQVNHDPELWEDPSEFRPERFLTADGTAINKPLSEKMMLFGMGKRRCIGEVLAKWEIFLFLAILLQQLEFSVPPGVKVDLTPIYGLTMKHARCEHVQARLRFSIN

[6] = tested on: Liver microsome; assay: Drug metabolism in human liver microsomes assessed as formation of 3-(4-((6-methoxy-1-methyl-1H-benzo[d]imidazol-2-yl)methoxy)phenyl)-2-(methylsulfinyl)propanamide at 20 uM after 2 hrs by radio-HPLC/LC-MS/MS analysis in presence of NADPH-generating system/SAM
[7] = target: T4, UDP-glucuronosyltransferase 2B7 (Homo sapiens, UniProt P16662); assay: as §1, with “UGT2B7” for “UGT1A3”, “2-hydroxy-3-(4-((6-methoxy-1-methyl-1H-benzo[d]imidazol-2-yl)methoxy)phenyl)propanamide” for “2-mercapto-3-(4-((6-methoxy-1-methyl-1H-benzo[d]imidazol-2-yl)methoxy)phenyl)propanamide”
T4 sequence (P16662 whole entry): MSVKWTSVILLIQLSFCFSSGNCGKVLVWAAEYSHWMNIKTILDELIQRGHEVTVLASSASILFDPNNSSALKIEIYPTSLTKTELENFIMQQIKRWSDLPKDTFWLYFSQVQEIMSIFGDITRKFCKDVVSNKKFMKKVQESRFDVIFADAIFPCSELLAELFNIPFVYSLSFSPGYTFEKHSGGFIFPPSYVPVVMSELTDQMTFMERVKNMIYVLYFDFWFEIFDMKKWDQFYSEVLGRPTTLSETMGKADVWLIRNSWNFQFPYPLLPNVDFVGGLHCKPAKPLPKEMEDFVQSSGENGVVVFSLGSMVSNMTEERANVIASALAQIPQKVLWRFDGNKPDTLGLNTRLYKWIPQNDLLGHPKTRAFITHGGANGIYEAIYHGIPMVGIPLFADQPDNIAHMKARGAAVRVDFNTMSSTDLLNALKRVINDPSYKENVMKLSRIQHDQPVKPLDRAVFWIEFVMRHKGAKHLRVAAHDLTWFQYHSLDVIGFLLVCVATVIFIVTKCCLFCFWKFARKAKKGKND

**Q.** COc1ccc2nc(COc3ccc(C[14CH]4SC(=O)NC4=O)cc3)n(C)c2c1.Cl (racemic) was tested. Which Drug metabolism [1] did it give?
**A.** metabolite_not_detected

**Q.** What about the Drug metabolism [2] of the same molecule?
**A.** metabolite_not_detected

**Q.** What about the Drug metabolism [3] of the same molecule?
**A.** metabolite_not_detected

**Q.** And the Drug metabolism [4]?
**A.** metabolite_detected

**Q.** And the Drug metabolism [5]?
**A.** metabolite_not_detected

**Q.** What about the Drug metabolism [6] of the same molecule?
**A.** metabolite_detected

**Q.** What about the Drug metabolism [7] of the same molecule?
**A.** metabolite_not_detected
